“Also recorded” adds a separate entry of the source. Each block holds one compound with its values, some of them ahead of it.
Legend:
[1] = Brain penetration of PARP inhibitors in mice; assay type: in vivo, male C57 mice; conditions: for Kp: po, AUC1-4h
[2] = system: MDA-MB-436 breast cancer xenograft; assay: MDA-MB-436 breast cancer xenograft efficacy; assay type: in vivo, BALB/c nude mice; conditions: for tumor relapse at day 89: two months after treatment terminated
Procedure, shortened: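 MDA-MB-436 cells at 2.5 × 10⁷ cells/mL in 1:1 PBS/Matrigel, implanted subcutaneously in the right front flank of 6–8-week female BALB/c nude mice. At ~130 mm³, mice stratified into six groups of nine. Oral BID dosing for 28 days: vehicle (0.5% methylcellulose), test compound from 1.6 mg/kg, or a comparator PARP inhibitor at 25 or 50 mg/kg. Tumours followed to day 89.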

[3] = system: intracellular PAR levels in HeLa cells; assay: Inhibition of H2O2-induced PAR synthesis; assay type: cell-based; conditions: Homo sapiens, 18 h, read-out: IC50 of intracellular PARP activity
[4] = system: intracellular PARP activity in H2O2-treated SF-295 cells; assay: Inhibition of H2O2-induced PAR synthesis; assay type: cell-based; conditions: Homo sapiens, SF-295, read-out: IC50 of intracellular PARP activity
Procedure, shortened: (§1)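 Cells seeded at 5000/well in DMEM with 10% FBS. After 4 h, test compound added as eight serial dilutions (0.02–200 nM final) in 0.1% DMSO for 18 h. DNA damage induced with 200 μM H₂O₂ at 37 °C for 5 min. Cells fixed in ice-cold methanol at −20 °C and stained overnight at 4 °C with anti-PAR mAb, Alexa 488 secondary and DAPI. Nuclear PAR intensity imaged; IC50 taken from residual activity.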

[5] = system: intracellular PARP activity in H2O2-treated GL261 cells; assay: Inhibition of H2O2-induced PAR synthesis; assay type: cell-based, murine; conditions: Mus musculus, GL261, read-out: IC50 of intracellular PARP activity
Procedure, shortened: as §1

[6] = PK study in healthy mice; assay type: in vivo, Mouse
Procedure, shortened: (§2)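 Healthy animals given a single dose. Mouse: 10 mg/kg p.o. or 1 mg/kg i.v. Rat: 5 mg/kg p.o. or 2 mg/kg i.v. Dog: 2 mg/kg p.o. or 1 mg/kg i.v. Plasma deproteinised with acetonitrile containing internal standard and centrifuged at 14,000 rpm for 8 min. Drug measured by LC–MS/MS. Dosing solutions analysed to confirm the actual dose given.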

[7] = PK study in rat; assay type: in vivo
Procedure, shortened: as §2

[8] = PK study in dog; assay type: in vivo
Procedure, shortened: as §2

[9] = QWBA tissue distribution of [14C] pamiparib; assay type: in vivo, Long-Evans rats; conditions: rats, single oral 5 mg/kg, 24 h post treatment
[10] = Brain penetration after intravenous administration, Kpuu; assay type: in vivo, SD rats; conditions: male, Sprague-Dawley, rat, brain and plasma (unbound), 1 mg/kg
[11] = molecular target: Human BCRP (Homo sapiens, UniProt Q9UNQ0); assay: ATP-dependent uptake activity, BCRP substrate test; assay type: in vitro ADME; conditions: 0.5 μM to 30 μM; uptake ratio ≥ 2-fold is positive
Chain of Human BCRP (Q9UNQ0 whole entry): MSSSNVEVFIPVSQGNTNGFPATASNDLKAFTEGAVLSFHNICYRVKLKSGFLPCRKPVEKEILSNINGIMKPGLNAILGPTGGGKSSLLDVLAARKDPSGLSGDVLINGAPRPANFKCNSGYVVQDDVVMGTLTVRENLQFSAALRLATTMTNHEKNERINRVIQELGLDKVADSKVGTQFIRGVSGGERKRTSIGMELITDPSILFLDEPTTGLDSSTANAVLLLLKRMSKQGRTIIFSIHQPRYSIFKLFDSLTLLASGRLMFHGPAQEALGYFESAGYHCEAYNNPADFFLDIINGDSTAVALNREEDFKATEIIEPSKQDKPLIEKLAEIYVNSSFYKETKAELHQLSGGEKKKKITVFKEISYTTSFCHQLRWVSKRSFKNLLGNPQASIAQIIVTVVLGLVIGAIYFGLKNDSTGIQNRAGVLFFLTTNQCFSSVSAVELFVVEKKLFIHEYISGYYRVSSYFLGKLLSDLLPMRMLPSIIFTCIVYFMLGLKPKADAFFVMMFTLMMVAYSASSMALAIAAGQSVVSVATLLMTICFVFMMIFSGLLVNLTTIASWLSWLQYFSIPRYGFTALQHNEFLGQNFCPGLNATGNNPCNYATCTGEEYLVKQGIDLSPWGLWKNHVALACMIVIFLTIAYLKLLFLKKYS

[12] = molecular target: P-gp (Homo sapiens, UniProt P08183); assay: P-gp efflux activity in MDCKII-MDR1 cell monolayer; assay type: in vitro ADME; conditions: 1 µM and 10 µM; ER > 2 and decrease to < 50% with inhibitor suggests substrate
Chain of P-gp (P08183 whole entry): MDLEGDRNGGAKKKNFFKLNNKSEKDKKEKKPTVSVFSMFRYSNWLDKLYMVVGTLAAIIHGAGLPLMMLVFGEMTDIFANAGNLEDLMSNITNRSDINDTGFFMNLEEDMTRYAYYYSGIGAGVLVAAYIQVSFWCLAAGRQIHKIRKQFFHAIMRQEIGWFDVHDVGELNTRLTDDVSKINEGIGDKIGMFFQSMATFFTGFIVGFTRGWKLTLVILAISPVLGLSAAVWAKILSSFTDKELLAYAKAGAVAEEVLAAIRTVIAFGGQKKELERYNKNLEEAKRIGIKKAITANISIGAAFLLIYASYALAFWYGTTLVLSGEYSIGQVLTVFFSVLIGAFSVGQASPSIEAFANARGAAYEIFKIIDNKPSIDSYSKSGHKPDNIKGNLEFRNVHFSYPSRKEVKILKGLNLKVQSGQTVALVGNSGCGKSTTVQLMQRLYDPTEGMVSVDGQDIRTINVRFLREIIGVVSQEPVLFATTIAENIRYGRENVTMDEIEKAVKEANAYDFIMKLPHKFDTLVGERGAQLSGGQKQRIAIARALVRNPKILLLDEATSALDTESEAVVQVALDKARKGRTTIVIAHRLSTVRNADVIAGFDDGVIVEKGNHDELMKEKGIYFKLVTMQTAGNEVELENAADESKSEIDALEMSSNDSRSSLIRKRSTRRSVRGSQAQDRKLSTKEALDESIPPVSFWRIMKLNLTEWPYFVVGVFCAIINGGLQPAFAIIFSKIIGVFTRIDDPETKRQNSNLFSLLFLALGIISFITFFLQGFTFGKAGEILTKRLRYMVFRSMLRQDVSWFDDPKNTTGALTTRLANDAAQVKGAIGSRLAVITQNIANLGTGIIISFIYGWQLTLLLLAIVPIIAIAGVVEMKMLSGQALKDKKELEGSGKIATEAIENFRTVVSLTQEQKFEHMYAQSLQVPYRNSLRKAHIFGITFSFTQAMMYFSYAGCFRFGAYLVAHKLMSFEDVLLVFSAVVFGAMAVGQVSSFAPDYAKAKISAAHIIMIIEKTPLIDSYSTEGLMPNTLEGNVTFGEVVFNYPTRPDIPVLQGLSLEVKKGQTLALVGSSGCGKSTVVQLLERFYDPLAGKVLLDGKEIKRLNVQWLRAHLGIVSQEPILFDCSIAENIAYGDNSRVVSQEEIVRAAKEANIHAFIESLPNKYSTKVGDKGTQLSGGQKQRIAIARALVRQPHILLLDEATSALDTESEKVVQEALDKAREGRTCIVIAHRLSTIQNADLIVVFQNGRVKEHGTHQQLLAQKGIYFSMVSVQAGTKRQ

[13] = PK/PD in MDA-MB-436 xenograft; assay type: in vivo, mice; conditions: BALB/c nude, mouse, tumor, oral, 5.45 mg/kg
[14] = system: PARylation in MDA-MB-436 xenograft tumors; assay: PK/PD in MDA-MB-436 xenograft; assay type: in vivo, mice; conditions: single dose 5.45, first 12 h
[15] = system: intracranial H209 xenograft; assay: Intracranial H209 xenograft survival; assay type: in vivo, BALB/c nude mice; conditions: pamiparib 3 mg/kg BID day 1–21, 29–49; TMZ 50 mg/kg; combination TMZ 50 mg/kg plus pamiparib 0.75 mg/kg BID
[16] = system: PARylation in brain tumors, intracranial H209 xenograft; assay: Brain penetration and PD in intracranial H209 xenograft; assay type: in vivo, mice; conditions: single dose 3 mg/kg p.o., 4 h after treatment
[17] = system: GL261 syngeneic intracranial glioma; assay: GL261 syngeneic intracranial glioma model survival; assay type: in vivo, Mice; conditions: single agent 9 mpk
[18] = system: SNB-19; assay: Pamiparib and TMZ combination, anti-proliferation; assay type: cell-based; conditions: Homo sapiens, SNB-19, read-out: EC50 of TMZ single agent
[19] = system: SF-295; assay: Pamiparib and TMZ combination, anti-proliferation; assay type: cell-based; conditions: Homo sapiens, SF-295, read-out: EC50 of TMZ single agent
[20] = system: T98G; assay: Pamiparib and TMZ combination, anti-proliferation; assay type: cell-based; conditions: Homo sapiens, read-out: EC50 of TMZ single agent
[21] = system: SF-539; assay: Pamiparib and TMZ combination, anti-proliferation; assay type: cell-based; conditions: Homo sapiens, SF-539, read-out: EC50 of TMZ single agent
[22] = system: U-118MG; assay: Pamiparib and TMZ combination, anti-proliferation; assay type: cell-based; conditions: Homo sapiens, read-out: EC50 of TMZ single agent
[23] = system: U251; assay: Pamiparib and TMZ combination, anti-proliferation; assay type: cell-based; conditions: Homo sapiens, U-251, read-out: EC50 of TMZ single agent
[24] = system: LN-229; assay: Pamiparib and TMZ combination, anti-proliferation; assay type: cell-based; conditions: Homo sapiens, LN-229, read-out: EC50 of TMZ single agent
[25] = system: U87-MG; assay: Pamiparib and TMZ combination, anti-proliferation; assay type: cell-based; conditions: Homo sapiens, U-87 MG, read-out: EC50 of TMZ single agent
[26] = system: NCI-H2227; assay: Pamiparib and TMZ combination, anti-proliferation; assay type: cell-based; conditions: read-out: EC50 of TMZ single agent
[27] = system: DMS153; assay: Pamiparib and TMZ combination, anti-proliferation; assay type: cell-based; conditions: Homo sapiens, DMS-153, read-out: EC50 of TMZ single agent
[28] = system: NCI-H1048; assay: Pamiparib and TMZ combination, anti-proliferation; assay type: cell-based; conditions: Homo sapiens, NCI-H1048, read-out: EC50 of TMZ single agent
[29] = system: NCI-H209; assay: Pamiparib and TMZ combination, anti-proliferation; assay type: cell-based; conditions: Homo sapiens, NCI-H209, read-out: EC50 of TMZ single agent
[30] = system: NCI-H1436; assay: Pamiparib and TMZ combination, anti-proliferation; assay type: cell-based; conditions: Homo sapiens, NCI-H1436, read-out: EC50 of TMZ single agent
[31] = system: NCI-H2286; assay: Pamiparib and TMZ combination, anti-proliferation; assay type: cell-based; conditions: Homo sapiens, NCI-H2286, read-out: EC50 of TMZ single agent
[32] = system: NCI-H69; assay: Pamiparib and TMZ combination, anti-proliferation; assay type: cell-based; conditions: Homo sapiens, NCI-H69, read-out: EC50 of TMZ single agent
[33] = system: intracranial H209-TR xenografts; assay: Intracranial H209-TR xenograft survival; assay type: in vivo, BALB/c nude mice; conditions: same treatment schedule as intracranial H209
[34] = male, C57, mouse, brain and plasma, Brain/Plasma, single p.o. dose: Pamiparib 10, Talazoparib 3, Olaparib 50, Niraparib 50 mg/kg
[35] = single p.o. dose: Pamiparib 10, Talazoparib 3, Olaparib 50, Niraparib 50 mg/kg
[36] = mouse, plasma, intravenous, 1 mg/kg
[37] = Rat, 5 mg/kg p.o. or 2 mg/kg i.v.

SMILES: C[C@]12CCCN1CC1=NNC(=O)c3cc(F)cc4[nH]c2c1c34 [Pamiparib]
IC50 [3]: 0.00024 µM
IC50 [4]: 0.00017 µM
IC50 [5]: 0.00025 µM
AUC 0-inf/Dose ([6]; Mouse, 10 mg/kg p.o. or 1 mg/kg i.v.): 552 ± 194 ng.h/mL per mg/kg
half-life ([6]; mouse, plasma): 3.2 ± 0.5 h
Vd [6, 36]: 5.7 ± 0.5 L/kg
clearance [6, 36]: 29.9 ± 2.4 mL/min/kg
bioavailability ([6]; mouse, plasma, oral): 99 ± 35%
AUC 0-inf/Dose [7, 37]: 694 ± 124 ng.h/mL per mg/kg
clearance [7, 37]: 22.7 ± 2.8 mL/min/kg
half-life ([7]; rat, plasma): 5.5 ± 0.8 h
Vd ([7]; rat, plasma, intravenous, 2 mg/kg): 6.9 ± 0.7 L/kg
bioavailability ([7]; rat, plasma, oral): 94 ± 17%
AUC 0-inf/Dose ([8]; Dog, 2 mg/kg p.o. or 1 mg/kg i.v.): 800 ± 95 ng.h/mL per mg/kg
half-life ([8]; dog, plasma): 3.6 ± 1.9 h
Vd ([8]; dog, plasma, intravenous, 1 mg/kg): 2.1 ± 0.2 L/kg
bioavailability ([8]; dog, plasma, oral): 73 ± 4%
drug concentration in brain ([1]; maintained for 4 h post treatment): > 100 ng/g
Kp [1, 34]: 0.18
AUC1-4h, Brain [1, 35]: 820 ng·h/g
drug concentration in the brain as share of the detected plasma level [9]: approximately 20%
Kp [10]: 0.158
BCRP substrate assessment [11]: not a substrate of P-gp or BCRP
P-gp substrate assessment [12]: not a substrate of P-gp or BCRP
objective responses ([2]; day 29, lowest dose 1.6 mg/kg BID): 100%
objective responses (PR plus CR) ([2]; day 29, pamiparib oral, BID for 28 days, doses from 1.6 mg/kg): 100%
tumor relapse at day 89 ([2]; pamiparib lowest dose 1.6 mg/kg): tumor relapse was observed
concentration at 4 h [13]: ~800 nM
intra-tumor concentration [14]: > 0.5 µmol/kg
median survival [15]: 26.5 days
inhibition of PARylation in brain tumors [16]: complete inhibition of PARylation; also recorded: completely inhibited
median survival [17]: 21 days

SMILES: Cn1nnc2c(C(N)=O)ncn2c1=O [TMZ, Temozolomide]
EC50 [18]: > 300 µM
EC50 [19]: > 300 µM
EC50 [20]: > 300 µM
EC50 [21]: 80 µM
EC50 [22]: > 300 µM
EC50 [23]: 32 µM
EC50 [24]: > 300 µM
EC50 [25]: > 300 µM
EC50 [26]: 576 µM
EC50 [27]: 60 µM
EC50 [28]: 153 µM
EC50 [29]: 63 µM
EC50 [30]: > 300 µM
EC50 [31]: 182 µM
EC50 [32]: 15 µM
median survival [15]: 75 days
median survival [33]: 24 days

SMILES: Cn1ncnc1[C@H]1c2n[nH]c(=O)c3cc(F)cc(c23)N[C@@H]1c1ccc(F)cc1 [Talazoparib, talazoparib]
AUC1-4h, Brain [1, 35]: 85 ng·h/g

Second part, led by results:

Kp at 1 h ([1]; male, C57, mouse, brain and plasma, oral, Brain/Plasma, concentration, 1 h, single p.o. dose: Pamiparib 10, Talazoparib 3, Olaparib 50, Niraparib 50 mg/kg): 0.06
Kp at 2 h ([1]; male, C57, mouse, brain and plasma, oral, Brain/Plasma, concentration, 2 h, single p.o. dose: Pamiparib 10, Talazoparib 3, Olaparib 50, Niraparib 50 mg/kg): 0.08
Kp at 4 h ([1]; male, C57, mouse, brain and plasma, oral, Brain/Plasma, concentration, 4 h, single p.o. dose: Pamiparib 10, Talazoparib 3, Olaparib 50, Niraparib 50 mg/kg): 0.14
Kp [1, 34]: 0.09
AUC1-4h, Brain [1, 35]: 1849 ng·h/g
SMILES: NC(=O)c1cccc2cn(-c3ccc([C@@H]4CCCNC4)cc3)nc12 [Niraparib, niraparib]

AUC1-4h, Brain [1, 35]: 56 ng·h/g
SMILES: O=C(c1cc(Cc2n[nH]c(=O)c3ccccc23)ccc1F)N1CCN(C(=O)C2CC2)CC1 [Olaparib, olaparib, reference compound]
objective responses ([2]; olaparib high-dose group (50 mg/kg, BID)): 100%
tumor relapse at day 89 ([2]; olaparib 25 mg/kg BID): tumor relapse was observed
